Blank lines part the entries; values can stand above or below the compound they belong to.
How the values were obtained:
[1] = molecular target: 5-hydroxytryptamine receptor 6 (Homo sapiens, UniProt P50406); test: Inhibition against human 5-hydroxytryptamine 6 receptor
Melanocortin receptor 4 [2] = molecular target: T1, Melanocortin receptor 4 (Homo sapiens, UniProt P32245); test: Inhibition against human melanocortin-4 (MC4) receptor
How it was run: (§1)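 BHK570 cells stably transfected with MC4 cDNA, with clones selected in G418/MTX medium. Membranes were homogenised in 20 mM Hepes pH 7.1, 5 mM MgCl2 and bacitracin. 10 μg membranes were incubated with 80 pM 125-labelled NDP-α-MSH and varying test concentrations in 25 mM HEPES pH 7.0 buffer (CaCl2, MgSO4, EGTA, tween 20, 0.1% HSA) for 2 h at 25 °C. Samples were filtered and washed with ice-cold saline, then counted; IC50 was determined.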

[3] = molecular target: T2, Growth hormone secretagogue receptor type 1 (Homo sapiens, UniProt Q92847); test: Inhibition against human growth hormone secretagogue (GHS) receptor; No binding detected
How it was run: (§2)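 Competition binding assay with ghrelin as tracer, run as previously described. IC50 values were derived from tracer displacement.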

[4] = molecular target: T2, Growth hormone secretagogue receptor type 1; test: Inhibition against human growth hormone secretagogue (GHS) receptor; how it was run: as §2
Melanocortin receptor 4 [5] = molecular target: T1, Melanocortin receptor 4; test: Inhibition against human melanocortin-4 (MC4) receptor; No binding detected; how it was run: as §1
[6] = molecular target: Growth hormone secretagogue receptor type 1 (Sus scrofa, UniProt Q95254); test: Inhibition against pig growth hormone secretagogue (GHS) receptor
[7] = molecular target: T3, Type-1 angiotensin II receptor (Homo sapiens, UniProt P30556); test: Inhibition against human angiotensin II receptor, type 1 (AG2-R)
T3 sequence (P30556 whole entry): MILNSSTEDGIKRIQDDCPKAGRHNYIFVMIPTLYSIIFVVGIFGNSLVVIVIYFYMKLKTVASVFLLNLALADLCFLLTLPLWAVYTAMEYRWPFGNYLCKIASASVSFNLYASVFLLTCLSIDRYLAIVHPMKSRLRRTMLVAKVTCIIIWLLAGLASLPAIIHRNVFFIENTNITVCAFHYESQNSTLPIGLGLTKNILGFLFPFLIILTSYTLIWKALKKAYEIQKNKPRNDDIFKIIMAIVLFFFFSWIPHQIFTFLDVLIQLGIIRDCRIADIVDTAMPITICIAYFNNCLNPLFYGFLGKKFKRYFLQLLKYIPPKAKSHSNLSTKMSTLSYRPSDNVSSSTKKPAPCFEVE
How it was run: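 Competition binding assay with saralasin as tracer, run externally by a contract lab following a published method. IC50 values were derived from tracer displacement.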

T2 sequence (Q92847 whole entry): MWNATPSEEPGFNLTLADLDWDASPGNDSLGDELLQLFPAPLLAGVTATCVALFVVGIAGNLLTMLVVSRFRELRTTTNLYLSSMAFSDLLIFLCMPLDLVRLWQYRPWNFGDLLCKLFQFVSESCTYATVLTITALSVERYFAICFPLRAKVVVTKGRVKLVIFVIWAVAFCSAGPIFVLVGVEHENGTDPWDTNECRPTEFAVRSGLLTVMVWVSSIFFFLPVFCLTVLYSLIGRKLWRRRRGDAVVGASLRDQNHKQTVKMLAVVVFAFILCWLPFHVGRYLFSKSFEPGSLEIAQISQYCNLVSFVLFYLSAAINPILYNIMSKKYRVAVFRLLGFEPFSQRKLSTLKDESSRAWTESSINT
T1 sequence (P32245 whole entry): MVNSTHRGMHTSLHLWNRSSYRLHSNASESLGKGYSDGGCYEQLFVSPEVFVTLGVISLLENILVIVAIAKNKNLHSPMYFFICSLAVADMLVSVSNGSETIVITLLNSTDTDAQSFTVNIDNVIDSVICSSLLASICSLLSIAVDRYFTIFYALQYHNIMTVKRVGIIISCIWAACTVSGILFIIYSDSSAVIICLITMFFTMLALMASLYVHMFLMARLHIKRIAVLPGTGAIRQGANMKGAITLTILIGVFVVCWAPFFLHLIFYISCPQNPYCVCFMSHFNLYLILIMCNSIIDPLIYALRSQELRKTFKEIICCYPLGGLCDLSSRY
Chain of 5-hydroxytryptamine receptor 6 (P50406 whole entry): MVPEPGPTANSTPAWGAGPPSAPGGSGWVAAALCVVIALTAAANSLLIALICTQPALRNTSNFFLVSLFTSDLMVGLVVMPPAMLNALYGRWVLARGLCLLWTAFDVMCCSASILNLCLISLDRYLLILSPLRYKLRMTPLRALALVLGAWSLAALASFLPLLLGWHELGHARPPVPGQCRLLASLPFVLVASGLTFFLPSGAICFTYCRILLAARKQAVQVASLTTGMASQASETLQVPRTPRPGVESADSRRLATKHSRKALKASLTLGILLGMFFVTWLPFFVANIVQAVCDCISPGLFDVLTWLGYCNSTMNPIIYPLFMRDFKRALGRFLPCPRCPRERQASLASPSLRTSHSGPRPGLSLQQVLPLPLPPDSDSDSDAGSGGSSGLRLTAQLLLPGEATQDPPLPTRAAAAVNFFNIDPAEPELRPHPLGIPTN
Chain of Growth hormone secretagogue receptor type 1 (Sus scrofa, UniProt Q95254) (Q95254 whole entry): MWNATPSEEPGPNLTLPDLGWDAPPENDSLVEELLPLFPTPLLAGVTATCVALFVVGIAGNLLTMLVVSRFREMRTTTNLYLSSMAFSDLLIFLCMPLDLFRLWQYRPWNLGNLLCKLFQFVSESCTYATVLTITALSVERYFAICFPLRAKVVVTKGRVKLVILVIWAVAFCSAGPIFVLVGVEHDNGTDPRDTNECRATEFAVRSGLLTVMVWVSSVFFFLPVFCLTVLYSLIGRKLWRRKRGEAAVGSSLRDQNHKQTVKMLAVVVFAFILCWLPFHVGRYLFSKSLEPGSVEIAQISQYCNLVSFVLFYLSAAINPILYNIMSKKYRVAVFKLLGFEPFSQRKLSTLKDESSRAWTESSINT

SMILES: Cc1ccc2[nH]c(-c3ccc(Br)cc3)c(CCCCCNC3CCCCC3)c2c1
IC50 (Melanocortin receptor 4 [2]): 612 nM

SMILES: CS(=O)(=O)N1CC2(CCN(C(=O)[C@@H](Cc3ccc(Cl)cc3)NC(=O)C3Cc4ccccc4CN3)CC2)c2ccccc21 (some centres undefined)
IC50 (Melanocortin receptor 4 [2]): 100 nM | IC50 [4]: 190 nM

SMILES: CC(C)(N)C(=O)N[C@H](COCc1ccccc1)C(=O)N1CCC2(CC1)CN(S(C)(=O)=O)c1ccccc12 [IBUTAMOREN]
IC50 (Melanocortin receptor 4 [5]): Not Active

More lines, now with the values ahead:

IC50 [1]: 0.7 nM
SMILES: CN(C)CCCc1c(-c2cccc(Br)c2)[nH]c2ccccc12

IC50 [3]: Not Active
SMILES: CCCCc1nc(Cl)c(CO)n1Cc1ccc(-c2ccccc2-c2nnn[nH]2)cc1 [LOSARTAN]

IC50 [6]: 63 nM | IC50 [7]: 3.6 µM | IC50 [4]: 2800 nM
SMILES: CC(C)(N)CC(=O)N[C@@H]1CCc2ccccc2N(Cc2ccc(-c3ccccc3-c3nnn[nH]3)cc2)C1=O
